Results: ChEMBL document CHEMBL2150978, “Phosphorodiamidates as a promising new phosphate prodrug motif for antiviral drug discovery: application to anti-HCV agents” (J Med Chem, 2011)

Key:
Hepatitis C virus = test: Antiviral activity against Hepatitis C virus subtype 1b Con1 infected in human Huh7 cells assessed as inhibition of HCV replicon-encoded Renilla luciferase reporter activity after 72 hrs by HCV replicon assay; type: functional, organism-based, Hepacivirus hominis; settings: Con1, Huh-7, 72 h
In short: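 Huh7 cells stably carrying a bicistronic subgenomic genotype 1b (Con1) replicon with Renilla luciferase reporter, seeded at 2 × 10⁴ cells/well the day before. Four-fold serial dilutions in growth medium, no-drug controls on each plate; 3 days at 37 °C, 5% CO₂. Luciferase reagent 20 min, then luminescence (RLU) read; EC₅₀ derived.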

[1] = Cytotoxicity against human HuH7 cells after 3 days; type: cell-based, Huh-7
In short: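 Huh7 replicon cells seeded at 2 × 10⁴ per well one day before dosing. Four-fold serial dilutions in growth medium, no-drug controls on each plate. Incubated 3 days at 37 °C, 5% CO₂. Viability read by CellTiter-Glo luminescence after 20 min with reagent.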

SMILES | EC50 (Hepatitis C virus) [nM] | EC90 (Hepatitis C virus) [nM] | CC50 at 72 h [1] [µM]
CCOc1nc(N)nc2c1ncn2[C@@H]1O[C@H](CO)[C@@H](O)[C@@]1(C)O | 9500 | 24500 | > 100
COC(=O)[C@H](C)NP(=O)(N[C@@H](C)C(=O)OC)OC[C@H]1O[C@@H](n2cnc3c(OC)nc(N)nc32)[C@](C)(O)[C@@H]1O (mixture of isomers) | 5900 | > 10000 | > 100
CCOC(=O)[C@H](C)NP(=O)(N[C@@H](C)C(=O)OCC)OC[C@H]1O[C@@H](n2cnc3c(OC)nc(N)nc32)[C@](C)(O)[C@@H]1O (mixture of isomers) | 1200 | 4100 | > 100
CCCOC(=O)[C@H](C)NP(=O)(N[C@@H](C)C(=O)OCCC)OC[C@H]1O[C@@H](n2cnc3c(OC)nc(N)nc32)[C@](C)(O)[C@@H]1O (mixture of isomers) | 280 | 1200 | > 100
COc1nc(N)nc2c1ncn2[C@@H]1O[C@H](COP(=O)(N[C@@H](C)C(=O)OC(C)C)N[C@@H](C)C(=O)OC(C)C)[C@@H](O)[C@@]1(C)O (mixture of isomers) | 490 | 2100 | > 100
COc1nc(N)nc2c1ncn2[C@@H]1O[C@H](COP(=O)(N[C@@H](C)C(=O)OCCC(C)(C)C)N[C@@H](C)C(=O)OCCC(C)(C)C)[C@@H](O)[C@@]1(C)O (mixture of isomers) | 20 | 90 | 71
COc1nc(N)nc2c1ncn2[C@@H]1O[C@H](COP(=O)(N[C@@H](C)C(=O)OC2CCC2)N[C@@H](C)C(=O)OC2CCC2)[C@@H](O)[C@@]1(C)O (mixture of isomers) | 320 | 800 | > 100
COc1nc(N)nc2c1ncn2[C@@H]1O[C@H](COP(=O)(N[C@@H](C)C(=O)OC2CCCCC2)N[C@@H](C)C(=O)OC2CCCCC2)[C@@H](O)[C@@]1(C)O (mixture of isomers) | 50 | 190 | > 100
COc1nc(N)nc2c1ncn2[C@@H]1O[C@H](COP(=O)(N[C@@H](C)C(=O)OCc2ccccc2)N[C@@H](C)C(=O)OCc2ccccc2)[C@@H](O)[C@@]1(C)O (mixture of isomers) | 490 | 1600 | > 100
COc1nc(N)nc2c1ncn2[C@@H]1O[C@H](COP(=O)(N[C@@H](C)C(=O)O[C@@H](C)c2ccccc2)N[C@@H](C)C(=O)O[C@@H](C)c2ccccc2)[C@@H](O)[C@@]1(C)O (mixture of isomers) | 490 | 1700 | 88
COc1nc(N)nc2c1ncn2[C@@H]1O[C@H](COP(=O)(N[C@@H](C)C(=O)OCc2ccc(F)cc2F)N[C@@H](C)C(=O)OCc2ccc(F)cc2F)[C@@H](O)[C@@]1(C)O (mixture of isomers) | 260 | 1070 | 54
COc1nc(N)nc2c1ncn2[C@@H]1O[C@H](COP(=O)(N[C@@H](C)C(=O)OC2CCCCO2)N[C@@H](C)C(=O)OC2CCCCO2)[C@@H](O)[C@@]1(C)O (mixture of isomers) | 13300 | 29300 | > 100
COc1nc(N)nc2c1ncn2[C@@H]1O[C@H](COP(=O)(N[C@@H](C)C(=O)OCC(C)C)N[C@@H](C)C(=O)OCC(C)C)[C@@H](O)[C@@]1(C)O (mixture of isomers) | 70 | 260 | > 100
COc1nc(N)nc2c1ncn2[C@@H]1O[C@H](COP(=O)(N[C@@H](C)C(=O)OCC2CC2)N[C@@H](C)C(=O)OCC2CC2)[C@@H](O)[C@@]1(C)O (mixture of isomers) | 210 | 660 | > 100
COC(=O)C[C@H](NP(=O)(N[C@@H](CC(=O)OC)C(=O)OC)OC[C@H]1O[C@@H](n2cnc3c(OC)nc(N)nc32)[C@](C)(O)[C@@H]1O)C(=O)OC (mixture of isomers) | 10200 | > 40000 | > 100
COc1nc(N)nc2c1ncn2[C@@H]1O[C@H](COP(=O)(N[C@@H](CC(=O)OCc2ccccc2)C(=O)OCc2ccccc2)N[C@@H](CC(=O)OCc2ccccc2)C(=O)OCc2ccccc2)[C@@H](O)[C@@]1(C)O (mixture of isomers) | 610 | 1900 | > 100
COc1nc(N)nc2c1ncn2[C@@H]1O[C@H](COP(=O)(NCC(=O)OCc2ccccc2)NCC(=O)OCc2ccccc2)[C@@H](O)[C@@]1(C)O (mixture of isomers) | 600 | 1800 | > 100
COc1nc(N)nc2c1ncn2[C@@H]1O[C@H](COP(=O)(NCC(=O)OCC(C)(C)C)NCC(=O)OCC(C)(C)C)[C@@H](O)[C@@]1(C)O (mixture of isomers) | 130 | 600 | > 100

SMILES | EC50 (Hepatitis C virus) [nM] | EC90 (Hepatitis C virus) [nM] | CC50 at 72 h [1] [µM]
COc1nc(N)nc2c1ncn2[C@@H]1O[C@H](COP(=O)(N[C@@H](CC(C)C)C(=O)OC2CCCCC2)N[C@@H](CC(C)C)C(=O)OC2CCCCC2)[C@@H](O)[C@@]1(C)O (mixture of isomers) | 450 | 2000 | 20
COc1nc(N)nc2c1ncn2[C@@H]1O[C@H](COP(=O)(N[C@@H](CC(C)C)C(=O)OCc2ccccc2)N[C@@H](CC(C)C)C(=O)OCc2ccccc2)[C@@H](O)[C@@]1(C)O (mixture of isomers) | 380 | 1310 | 39
COc1nc(N)nc2c1ncn2[C@@H]1O[C@H](COP(=O)(N[C@@H](CC(C)C)C(=O)OCC(C)(C)C)N[C@@H](CC(C)C)C(=O)OCC(C)(C)C)[C@@H](O)[C@@]1(C)O (mixture of isomers) | 470 | 2400 | 27
CC[C@H](C)[C@H](NP(=O)(N[C@H](C(=O)OC)[C@@H](C)CC)OC[C@H]1O[C@@H](n2cnc3c(OC)nc(N)nc32)[C@](C)(O)[C@@H]1O)C(=O)OC (mixture of isomers) | 5170 | 29500 | > 100
CC[C@H](C)[C@H](NP(=O)(N[C@H](C(=O)OCc1ccccc1)[C@@H](C)CC)OC[C@H]1O[C@@H](n2cnc3c(OC)nc(N)nc32)[C@](C)(O)[C@@H]1O)C(=O)OCc1ccccc1 (mixture of isomers) | 400 | 1560 | 24
CC[C@H](C)[C@H](NP(=O)(N[C@H](C(=O)OCC(C)(C)C)[C@@H](C)CC)OC[C@H]1O[C@@H](n2cnc3c(OC)nc(N)nc32)[C@](C)(O)[C@@H]1O)C(=O)OCC(C)(C)C (mixture of isomers) | 2900 | 6300 | 15
COc1nc(N)nc2c1ncn2[C@@H]1O[C@H](COP(=O)(N[C@@H](CCSC)C(=O)OC2CCCCC2)N[C@@H](CCSC)C(=O)OC2CCCCC2)[C@@H](O)[C@@]1(C)O (mixture of isomers) | 600 | 2600 | 51
COc1nc(N)nc2c1ncn2[C@@H]1O[C@H](COP(=O)(N[C@@H](CCSC)C(=O)OCc2ccccc2)N[C@@H](CCSC)C(=O)OCc2ccccc2)[C@@H](O)[C@@]1(C)O (mixture of isomers) | 250 | 770 | > 100
COc1nc(N)nc2c1ncn2[C@@H]1O[C@H](COP(=O)(N[C@@H](CCSC)C(=O)OCC(C)(C)C)N[C@@H](CCSC)C(=O)OCC(C)(C)C)[C@@H](O)[C@@]1(C)O (mixture of isomers) | 2220 | 5000 | > 100
COc1nc(N)nc2c1ncn2[C@@H]1O[C@H](COP(=O)(N[C@@H](Cc2ccccc2)C(=O)OC2CCCCC2)N[C@@H](Cc2ccccc2)C(=O)OC2CCCCC2)[C@@H](O)[C@@]1(C)O (mixture of isomers) | 500 | 2000 | 25
COc1nc(N)nc2c1ncn2[C@@H]1O[C@H](COP(=O)(N[C@@H](Cc2ccccc2)C(=O)OCc2ccccc2)N[C@@H](Cc2ccccc2)C(=O)OCc2ccccc2)[C@@H](O)[C@@]1(C)O (mixture of isomers) | 320 | 1350 | 67
COc1nc(N)nc2c1ncn2[C@@H]1O[C@H](COP(=O)(N[C@@H](Cc2ccccc2)C(=O)OCC(C)(C)C)N[C@@H](Cc2ccccc2)C(=O)OCC(C)(C)C)[C@@H](O)[C@@]1(C)O (mixture of isomers) | 50 | 210 | 24
COc1nc(N)nc2c1ncn2[C@@H]1O[C@H](COP(=O)(N2CCC[C@H]2C(=O)OCc2ccccc2)N2CCC[C@H]2C(=O)OCc2ccccc2)[C@@H](O)[C@@]1(C)O (mixture of isomers) | 520 | 1800 | > 100
COc1nc(N)nc2c1ncn2[C@@H]1O[C@H](COP(=O)(N2CCC[C@H]2C(=O)OCC(C)(C)C)N2CCC[C@H]2C(=O)OCC(C)(C)C)[C@@H](O)[C@@]1(C)O (mixture of isomers) | 810 | 2000 | 56
COc1nc(N)nc2c1ncn2[C@@H]1O[C@H](COP(=O)(N[C@H](C(=O)OC2CCCCC2)C(C)C)N[C@H](C(=O)OC2CCCCC2)C(C)C)[C@@H](O)[C@@]1(C)O (mixture of isomers) | 2500 | 10000 | 20
COc1nc(N)nc2c1ncn2[C@@H]1O[C@H](COP(=O)(N[C@H](C(=O)OCC(C)(C)C)C(C)C)N[C@H](C(=O)OCC(C)(C)C)C(C)C)[C@@H](O)[C@@]1(C)O (mixture of isomers) | 720 | 2500 | 32
COC(=O)[C@H](Cc1ccc(OC(C)(C)C)cc1)NP(=O)(N[C@@H](Cc1ccc(OC(C)(C)C)cc1)C(=O)OC)OC[C@H]1O[C@@H](n2cnc3c(OC)nc(N)nc32)[C@](C)(O)[C@@H]1O (mixture of isomers) | 110 | 500 | 89
